# How the values were obtained:
# A549 [1] = assay: Cytotoxicity against human A549 cells assessed as growth inhibition at 10 uM after 72 hrs by MTT based WST-8 assay; assay type: functional; settings: A549, 72 h, read-out: GI
# Procedure, shortened: (§1)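 Single-concentration screen at 10 μM. Cells in RPMI1640 with 10% FBS were seeded at 5.0×10^3 cells/well, adhered for 4 h, then exposed for 72 h at 37 °C, 5% CO2. Medium was removed and WST-8 reagent added for 1.5 h. Absorbance was read at 450 nm with 650 nm correction and growth was expressed as percentage of vehicle-control absorbance.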
# A549 [2] = assay: Cytotoxicity against human A549 cells assessed as growth inhibition after 72 hrs by MTT based WST-8 assay; assay type: functional, cell-based; settings: A549, 72 h
# Procedure, shortened: (§2)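 Cells in RPMI1640 with 10% FBS were seeded at 5.0×10^3 cells/well and left to adhere for 4 h at 37 °C, 5% CO2. Compound was then added for 72 h. Medium was removed and WST-8 reagent (stock: 5 mM WST-8, 0.2 mM 1-methoxyphenazinium salt, 150 mM NaCl) was added for 1.5 h at 37 °C. A450 was read with 650 nm correction. IC50 was taken from concentration–response curves as % of vehicle-control absorbance.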
# MDA-MB-231 [3] = assay: Cytotoxicity against human MDA-MB-231 cells assessed as growth inhibition at 10 uM after 72 hrs by MTT based WST-8 assay; assay type: functional; settings: MDA-MB-231, 72 h, read-out: GI; procedure, shortened: as §1
# MDA-MB-231 [4] = assay: Cytotoxicity against human MDA-MB-231 cells assessed as growth inhibition after 72 hrs by MTT based WST-8 assay; assay type: functional, cell-based; settings: MDA-MB-231, 72 h; procedure, shortened: as §2
SMILES,inhibition of growth at 10 µM (A549 [1]),IC50 (A549 [2]),inhibition of growth at 10 µM (MDA-MB-231 [3]),IC50 (MDA-MB-231 [4])
O=C(Nc1ccc(Oc2ccc(-c3nccs3)cc2)cc1)Nc1cc(C(F)(F)F)ccc1Cl,75.5%,7.04 µM,60.4%,8.9 µM
O=C(Nc1ccc(Oc2ccc(-c3nccs3)cc2)cc1)Nc1ccc(Cl)c(C(F)(F)F)c1,77.6%,3.81 µM,69.6%,6.06 µM
O=C(Nc1ccc(Oc2ccc(-c3nccs3)cc2)cc1)Nc1ccc(Cl)c([N+](=O)[O-])c1,77.1%,3.89 µM,72.8%,6.87 µM
COC(=O)c1sccc1NC(=O)Nc1ccc(Oc2ccc(-c3nccs3)cc2)cc1,6.78%,,11%,
O=C(Nc1ccc(Cl)cc1)Nc1ccc(Oc2ccc(-c3ncc[nH]3)cc2)cc1,8.86%,,47.6%,
O=C(Nc1ccc(Oc2ccc(-c3ncc[nH]3)cc2)cc1)Nc1cc(Br)cc(C(F)(F)F)c1,44.1%,,-13.6%,
O=C(Nc1ccc(Oc2ccc(-c3ncc[nH]3)cc2)cc1)Nc1ccc(F)c(Cl)c1,14.6%,,4.2%,
COC(=O)c1sccc1NC(=O)Nc1ccc(Oc2ccc(-c3ncc[nH]3)cc2)cc1,2.34%,,-1.46%,
O=C(Nc1ccc(Oc2ccc(-c3ncc[nH]3)cc2)cc1)Nc1ccc(F)c(C(F)(F)F)c1,63.3%,10.5 µM,26.6%,
Cc1ccc(NC(=O)Nc2ccc(Oc3ccc(-c4ncc[nH]4)cc3)cc2)cc1,24.6%,,49.3%,
O=C(Nc1ccccc1)Nc1ccc(Oc2ccc(-c3ncc[nH]3)cc2)cc1,7.09%,,11.4%,
O=C(Nc1ccc(Oc2ccc(-c3nccs3)cc2)cc1)Nc1cccc(C(F)(F)F)c1,71.5%,5.56 µM,64.1%,9.55 µM
O=C(Nc1ccc(Cl)cc1)Nc1ccc(Oc2ccc(-c3nccs3)cc2)cc1,17.7%,,32.5%,
Cc1ccc(NC(=O)Nc2ccc(Oc3ccc(-c4nccs4)cc3)cc2)cc1,15.6%,,22.8%,
O=C(Nc1ccc(Oc2ccc(-c3ncc[nH]3)cc2)cc1)Nc1ccc(Cl)c(C(F)(F)F)c1,67.9%,7.09 µM,38.1%,
O=C(Nc1ccc(Oc2ccc(-c3ncc[nH]3)cc2)cc1)Nc1cc(C(F)(F)F)ccc1Cl,22.3%,,32.3%,
O=C(Nc1ccc(Oc2ccc(-c3ncc[nH]3)cc2)cc1)Nc1ccc(Cl)c([N+](=O)[O-])c1,12.4%,,3.36%,
O=C(Nc1ccc(Oc2ccc(-c3nccs3)cc2)cc1)Nc1ccc(F)c(C(F)(F)F)c1,76.4%,4.98 µM,71.8%,8.66 µM
O=C(Nc1ccc(Oc2ccc(-c3nccs3)cc2)cc1)Nc1cc(Br)cc(C(F)(F)F)c1,81.7%,2.71 µM,72.8%,4.19 µM
O=C(Nc1ccc(Oc2ccc(-c3nccs3)cc2)cc1)Nc1ccc(F)c(Cl)c1,37.3%,,43.9%,
O=C(Nc1ccc(Oc2ccc(-c3ncc[nH]3)cc2)cc1)Nc1cccc(C(F)(F)F)c1,30%,,28.1%,
CNC(=O)c1cc(Oc2ccc(NC(=O)Nc3ccc(Cl)c(C(F)(F)F)c3)cc2)ccn1 [SORAFENIB],81.2%,5.21 µM,79.6%,7.62 µM

# Source: ChEMBL document CHEMBL1165866, “Design, synthesis, and in vitro antitumor evaluation of novel diaryl ureas derivatives” (Eur J Med Chem, 2010)
